Data as given in ChEMBL document CHEMBL1135993, “4,5-diphenyltriazol-3-ones: openers of large-conductance Ca(2+)-activated potassium (maxi-K) channels” (J Med Chem, 2002).

Target: Calcium-activated potassium channel subunit alpha-1 (Mus musculus) (UniProt Q08460)
Assay: Percent opening of mouse maxi-K channel expressed in xenopus oocyte at a concentration of 20 umolar under voltage clamp.
Format: functional
Settings: Xenopus laevis oocytes
How it was run: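 Xenopus laevis oocytes injected with mSlo cRNA 2–6 days before recording, kept at 17 °C in ND96 (mM: NaCl 90, KCl 1.0, CaCl2 1.0, MgCl2 1.0, HEPES 5.0, pH 7.5) with 5% horse serum and penicillin/streptomycin. Two-electrode voltage clamp, steps 500–750 ms, +20 mV increments from −60 mV holding to +140 mV. Compound gravity-perfused at 20 μM. Iberiotoxin-sensitive outward current expressed as percent of control; mean of ≥5 oocytes.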

Sequence of Calcium-activated potassium channel subunit alpha-1 (Mus musculus) (Q08460 whole entry): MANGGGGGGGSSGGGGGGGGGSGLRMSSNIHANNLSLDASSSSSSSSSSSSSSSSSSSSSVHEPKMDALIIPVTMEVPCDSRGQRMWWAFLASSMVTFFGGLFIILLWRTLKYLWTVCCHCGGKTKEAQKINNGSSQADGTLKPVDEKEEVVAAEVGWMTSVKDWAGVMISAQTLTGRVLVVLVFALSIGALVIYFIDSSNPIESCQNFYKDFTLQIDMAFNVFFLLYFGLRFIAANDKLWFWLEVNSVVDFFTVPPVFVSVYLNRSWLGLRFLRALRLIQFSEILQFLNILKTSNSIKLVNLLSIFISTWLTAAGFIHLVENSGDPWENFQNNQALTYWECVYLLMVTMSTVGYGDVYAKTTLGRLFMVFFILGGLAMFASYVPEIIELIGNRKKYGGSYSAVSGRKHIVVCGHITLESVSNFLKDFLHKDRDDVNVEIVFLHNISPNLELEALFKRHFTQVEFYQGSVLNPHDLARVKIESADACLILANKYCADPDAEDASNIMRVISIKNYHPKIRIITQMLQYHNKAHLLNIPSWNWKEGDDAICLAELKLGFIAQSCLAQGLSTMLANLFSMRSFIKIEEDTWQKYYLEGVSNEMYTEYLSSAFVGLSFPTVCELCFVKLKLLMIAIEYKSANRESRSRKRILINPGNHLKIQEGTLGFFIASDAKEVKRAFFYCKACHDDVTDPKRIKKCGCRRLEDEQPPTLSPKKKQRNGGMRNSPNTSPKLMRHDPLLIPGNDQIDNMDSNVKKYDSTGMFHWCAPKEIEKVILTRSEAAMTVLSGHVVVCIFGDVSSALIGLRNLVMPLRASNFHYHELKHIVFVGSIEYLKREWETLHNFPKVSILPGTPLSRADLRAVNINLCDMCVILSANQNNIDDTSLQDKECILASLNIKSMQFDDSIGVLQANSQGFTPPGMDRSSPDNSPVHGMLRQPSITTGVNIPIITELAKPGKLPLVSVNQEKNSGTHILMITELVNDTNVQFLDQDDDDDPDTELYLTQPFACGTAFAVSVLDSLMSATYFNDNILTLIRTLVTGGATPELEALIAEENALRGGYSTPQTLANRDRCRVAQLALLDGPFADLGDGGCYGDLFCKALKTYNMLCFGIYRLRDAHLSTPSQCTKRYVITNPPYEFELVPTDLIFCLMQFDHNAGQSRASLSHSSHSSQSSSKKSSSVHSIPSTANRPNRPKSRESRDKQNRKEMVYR

Structure (SMILES) | Activity [%]
Oc1ccc(Cl)cc1-c1nnc(O)n1Cc1ccc(C(F)(F)F)cc1 | 128
Oc1ccc(Cl)cc1-n1c(O)nnc1-c1ccccc1C(F)(F)F | 107
Oc1ccc(Cl)cc1Cc1nnc(O)n1-c1ccc(C(F)(F)F)cc1 | 84
Oc1ccc(-n2c(O)nnc2-c2ccc(C(F)(F)F)cc2)cc1Cl | 99
Oc1ccc(Cl)cc1-n1c(O)nnc1-c1ccc(C(F)(F)F)cc1 | 121
Oc1ccc(Cl)cc1-n1c(O)nnc1-c1cc(C(F)(F)F)cc(C(F)(F)F)c1 | 159
Oc1ccc(Cl)cc1-n1c(O)nnc1-c1ccccc1 | 101
Oc1ccc(Cl)cc1-n1c(O)nnc1-c1ccc(F)cc1 | 118
Oc1ccc(Cl)cc1-n1c(S)nnc1-c1ccc(C(F)(F)F)cc1 | 128
Oc1ccc(Cl)cc1-n1c(O)nnc1-c1cccc(C(F)(F)F)c1 | 138
Oc1ccc(Cl)cc1Cc1nccn1-c1ccc(C(F)(F)F)cc1 | 105
Nc1nnc(-c2ccc(C(F)(F)F)cc2)n1-c1cc(Cl)ccc1O | 117
O=c1onc(-c2cc(C(F)(F)F)cc(C(F)(F)F)c2)n1-c1cc(Cl)ccc1O | 92
Oc1ccc(Cl)cc1-c1nnc(O)n1-c1ccc(C(F)(F)F)cc1 | 123
Oc1ccc(Cl)cc1Cn1c(O)nnc1-c1ccc(C(F)(F)F)cc1 | 109
Cn1nc(-c2ccc(C(F)(F)F)cc2)n(-c2cc(Cl)ccc2O)c1=O | 93
Oc1ccc(Cl)cc1-n1c(O)nnc1Cc1ccc(C(F)(F)F)cc1 | 125
O=c1[nH]c2cc(C(F)(F)F)ccc2n1-c1cc(C(F)(F)F)ccc1O | 116
O=c1[nH]c2cc(C(F)(F)F)ccc2n1-c1cc(Cl)ccc1O | 132
Oc1ccc(Cl)c(-n2c(O)nnc2-c2ccc(C(F)(F)F)cc2)c1 | 101
O=c1onc(-c2ccc(C(F)(F)F)cc2)n1Cc1cc(Cl)ccc1O | 101
Oc1ccc(Cl)cc1-n1cncc1-c1ccc(C(F)(F)F)cc1 | 126
Oc1ccc(Cl)cc1-n1cnnc1-c1ccc(C(F)(F)F)cc1 | 102
